Consider two compounds from ChEMBL document CHEMBL3856209, “Novel pyrazolopyridine derivatives as potential angiogenesis inhibitors: Synthesis, biological evaluation and transcriptome-based mechanistic analysis” (Eur J Med Chem, 2016).

Calls of active or inactive are those of the source.

Test [1] concerns HUVEC. The test is described as follows: Effect on BIRC5 gene expression in serum-starved HUVEC after 6 hrs by microarray analysis relative to control. It is filed as functional, Homo sapiens. The method in brief: (§1)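 Serum-starved confluent HUVEC treated with 2 μM compound or DMSO in 2.5% FBS for 6 h or 24 h; RNA hybridized to Illumina Human-HT12 arrays. Data background-corrected, vst-transformed and rsn-normalized. Differential probes called by moderated paired t-test (limma) at p < 0.05 and log2 fold change >|0.5| vs DMSO.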

The subject of test [2] is HUVEC. Nature of the test: Effect on MBNL2 gene expression in serum-starved HUVEC after 6 hrs by microarray analysis relative to control. The test is classed as functional, Homo sapiens. The method in brief: (§2)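 Serum-starved confluent HUVEC (pooled from 3–5 donors, passage ≤4) were treated with 2 μM compound or vehicle in 2.5% FBS for 6 h or 24 h, and total RNA was isolated. Hybridization was on Illumina Human-HT12. Data were processed with bgAdjust, vst and rsn normalization. Changes versus DMSO were called by moderated paired t-test at p < 0.05 and |log2 fold change| > 0.5.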

In test [3] the test system is HUVEC. The test is described as follows: Effect on MBNL2 gene expression in serum-starved HUVEC after 24 hrs by microarray analysis relative to control. It is filed as functional, Homo sapiens. Summed up:
as §2

The test system of test [4] is HUVEC. The test is described as follows: Effect on RHOB gene expression in serum-starved HUVEC after 24 hrs by microarray analysis relative to control. It is filed as functional, Homo sapiens.
Test [5] concerns HUVEC. Nature of the test: Effect on ACACA gene expression in serum-starved HUVEC after 6 hrs by microarray analysis relative to control. The test is classed as functional, Homo sapiens. The method in brief: as §1
For test [6], the system named is HUVEC. Nature of the test: Effect on ALDOC gene expression in serum-starved HUVEC after 6 hrs by microarray analysis relative to control. The test is classed as functional, Homo sapiens. Summed up:
as §1

Test [7] deals with HUVEC. Nature of the test: Effect on ASAP1 gene expression in serum-starved HUVEC after 6 hrs by microarray analysis relative to control. The test is classed as functional, Homo sapiens. Summed up:
(§3)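 Confluent serum-starved HUVEC (primary, pooled from 3–5 donors, passage ≤4) treated with 2 μM compound or DMSO vehicle in 2.5% FBS for 6 h or 24 h. Total RNA hybridized to Illumina Human-HT12 arrays, background-corrected, vst-transformed and rsn-normalized. Differential expression versus DMSO by moderated paired t-test (p < 0.05, |log2 fold change| > 0.5).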

The subject of test [8] is HUVEC. Nature of the test: Effect on CCL5 gene expression in serum-starved HUVEC after 6 hrs by microarray analysis relative to control. It is filed as functional, Homo sapiens. The method in brief: as §1
Test [9] deals with HUVEC. Nature of the test: Effect on CD14 gene expression in serum-starved HUVEC after 6 hrs by microarray analysis relative to control. It is filed as functional, Homo sapiens. Summed up:
as §3

The test system of test [10] is HUVEC. Nature of the test: Effect on CDKN3 gene expression in serum-starved HUVEC after 6 hrs by microarray analysis relative to control. It is filed as functional, Homo sapiens. The method in brief:
as §1

Test [11] relates to HUVEC. Nature of the test: Effect on FABP4 gene expression in serum-starved HUVEC after 6 hrs by microarray analysis relative to control. It is filed as functional, Homo sapiens. The method in brief: as §3
The test system of test [12] is HUVEC. Nature of the test: Effect on GLIPR1 gene expression in serum-starved HUVEC after 6 hrs by microarray analysis relative to control. It is filed as functional, Homo sapiens. Summed up:
(§4)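 Confluent, serum-starved HUVEC (pooled from 3–5 donors, passage ≤4) treated with 2 μM compound or vehicle with 2.5% FBS for 6 h or 24 h. Total RNA hybridized to Illumina Human-HT12 arrays. Data were background-corrected, vst-transformed and rsn-normalized. Hits called by moderated paired t-test versus DMSO-treated cells, p < 0.05 and log2 fold change >|0.5|.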

Test [13] deals with HUVEC. Nature of the test: Effect on KIF11 gene expression in serum-starved HUVEC after 6 hrs by microarray analysis relative to control. It is filed as functional, Homo sapiens. Summed up:
as §4

For test [14], the system named is HUVEC. Nature of the test: Effect on LSS gene expression in serum-starved HUVEC after 6 hrs by microarray analysis relative to control. It is filed as functional, Homo sapiens.
Test [15] relates to HUVEC. The test is described as follows: Effect on MTSS1 gene expression in serum-starved HUVEC after 6 hrs by microarray analysis relative to control. It is filed as functional, Homo sapiens.
For test [16], the system named is HUVEC. Nature of the test: Effect on SPDL1 gene expression in serum-starved HUVEC after 6 hrs by microarray analysis relative to control. It is filed as functional, Homo sapiens.
For test [17], the system named is HUVEC. Nature of the test: Effect on SULF1 gene expression in serum-starved HUVEC after 6 hrs by microarray analysis relative to control. The test is classed as functional, Homo sapiens.
In test [18] the test system is HUVEC. The test is described as follows: Effect on SULT1C4 gene expression in serum-starved HUVEC after 6 hrs by microarray analysis relative to control. The test is classed as functional, Homo sapiens.
The test system of test [19] is HUVEC. Nature of the test: Effect on TMEM154 gene expression in serum-starved HUVEC after 6 hrs by microarray analysis relative to control. It is filed as functional, Homo sapiens.
Test [20] concerns HUVEC. The test is described as follows: Effect on TRIP13 gene expression in serum-starved HUVEC after 6 hrs by microarray analysis relative to control. The test is classed as functional, Homo sapiens.
In test [21] the test system is HUVEC. Nature of the test: Effect on YES1 gene expression in serum-starved HUVEC after 6 hrs by microarray analysis relative to control. The test is classed as functional, Homo sapiens.
The subject of test [22] is HUVEC. The test is described as follows: Effect on AIF1 gene expression in serum-starved HUVEC after 24 hrs by microarray analysis relative to control. The test is classed as functional, Homo sapiens. Summed up: as §1
The test system of test [23] is HUVEC. Nature of the test: Effect on ANGPT2 gene expression in serum-starved HUVEC after 24 hrs by microarray analysis relative to control. The test is classed as functional, Homo sapiens. Summed up: (§5)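 Serum-starved confluent HUVEC (primary, pooled from 3–5 donors, passage ≤4) treated with 2 μM test compound or DMSO vehicle (working dilutions ≤0.1% v/v) in presence of 2.5% FBS for 6 h or 24 h; total RNA hybridized to Illumina Human-HT12 arrays; background correction, vst, rsn normalization; moderated paired t-test versus DMSO, thresholds p < 0.05 and log2 fold change >|0.5|.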

Test [24] has as its system HUVEC. The test is described as follows: Effect on CCL8 gene expression in serum-starved HUVEC after 24 hrs by microarray analysis relative to control. It is filed as functional, Homo sapiens. The method in brief: as §3
In test [25] the test system is HUVEC. Nature of the test: Effect on CDCA8 gene expression in serum-starved HUVEC after 24 hrs by microarray analysis relative to control. The test is classed as functional, Homo sapiens. Summed up: as §5
Test [26] relates to HUVEC. Nature of the test: Effect on CENPF gene expression in serum-starved HUVEC after 24 hrs by microarray analysis relative to control. It is filed as functional, Homo sapiens. The method in brief:
as §5

For test [27], the system named is HUVEC. Nature of the test: Effect on CXCR4 gene expression in serum-starved HUVEC after 24 hrs by microarray analysis relative to control. The test is classed as functional, Homo sapiens. Summed up:
as §3

The subject of test [28] is HUVEC. Nature of the test: Effect on EGR1 gene expression in serum-starved HUVEC after 24 hrs by microarray analysis relative to control. The test is classed as functional, Homo sapiens. The method in brief:
as §4

In test [29] the test system is HUVEC. The test is described as follows: Effect on KITLG gene expression in serum-starved HUVEC after 24 hrs by microarray analysis relative to control. It is filed as functional, Homo sapiens. The method in brief:
as §2

Test [30] deals with HUVEC. Nature of the test: Effect on NEDD9 gene expression in serum-starved HUVEC after 24 hrs by microarray analysis relative to control. It is filed as functional, Homo sapiens. The method in brief: as §2
Test [31] deals with HUVEC. The test is described as follows: Effect on NSDHL gene expression in serum-starved HUVEC after 24 hrs by microarray analysis relative to control. It is filed as functional, Homo sapiens.
The test system of test [32] is HUVEC. The test is described as follows: Effect on PALD1 gene expression in serum-starved HUVEC after 24 hrs by microarray analysis relative to control. It is filed as functional, Homo sapiens. The method in brief: as §2
The test system of test [33] is HUVEC. The test is described as follows: Effect on SCD gene expression in serum-starved HUVEC after 24 hrs by microarray analysis relative to control. It is filed as functional, Homo sapiens.
Test [34] relates to HUVEC. Nature of the test: Effect on SMC4 gene expression in serum-starved HUVEC after 24 hrs by microarray analysis relative to control. The test is classed as functional, Homo sapiens.
Test [35] relates to HUVEC. Nature of the test: Effect on TMEM154 gene expression in serum-starved HUVEC after 24 hrs by microarray analysis relative to control. The test is classed as functional, Homo sapiens.
Test [36] can be described thus: Upregulation of HMGCS1 gene expression in serum-starved HUVEC at 2 uM after 24 hrs by qRT-PCR analysis. The test is classed as functional, cell-based. The following applies: Homo sapiens. (In general: Real-time PCR tracks product formation cycle by cycle.)
Test [37] in a line: Upregulation of INSIG1 gene expression in serum-starved HUVEC at 2 uM after 24 hrs by qRT-PCR analysis. The following applies: Homo sapiens. It is filed as functional, cell-based.
Test [38] in a line: Upregulation of SQLE gene expression in serum-starved HUVEC at 2 uM after 24 hrs by qRT-PCR analysis. The test is classed as functional, cell-based. The following applies: Homo sapiens.

As to `COc1ccc(Cn2nc(-c3ccccc3)c3cc(Cl)nc(N4CCNCC4)c32)cc1`, the “fold change (FC)” value in the test on HUVEC [1] is given as 0.0293. Further, the figures for the log2FC in the test on HUVEC [2], in the test on HUVEC [3] and with HUVEC [4] were 0.2488, 0.526 and 0.5108, respectively.

As for `COc1ccc(Cn2nc(-c3ccccc3)c3cc(Nc4ccc(N5CCN(C)CC5)cc4)nc(N4CCN(C)CC4)c32)cc1`, the “fold change (FC)” value with HUVEC [5] was 0.1305; in the test with HUVEC [6], 0.067; with HUVEC [7] it was 0.6103; with HUVEC [8] it was 0.2358; in the test on HUVEC [9], 1.7643; with HUVEC [11], 0.3036. The “fold change (FC)” value in the test with HUVEC [12] was found to be 0.1533; in the test with HUVEC [13], 0.073; in the test with HUVEC [14], 0.4912; in the test with HUVEC [15], 0.2099; with HUVEC [18], 0.1329; in the test on HUVEC [19], 0.2897. Besides, the “fold change (FC)” value is 0.5736 with HUVEC [23]; -0.7427 in the test with HUVEC [24]; -0.8847 with HUVEC [25]; -0.7151 in the test with HUVEC [26]; 0.6553 with HUVEC [27]. Besides, the log2FC in the test on HUVEC [10] was -0.0153; in the test with HUVEC [16] it was 0.1139; in the test on HUVEC [17] it was 0.5151; with HUVEC [20], -0.1432; in the test on HUVEC [21] it was 0.3231; with HUVEC [22], -0.7905. Also, the log2FC amounted to 0.5707 in the test on HUVEC [28]; 0.5605 with HUVEC [29]; 0.6094 in the test with HUVEC [30]; 1.1565 with HUVEC [31]; 0.5892 in the test with HUVEC [32]; 1.4341 with HUVEC [33]. In addition, the log2FC is -0.5117 in the test with HUVEC [34] and 0.8028 in the test on HUVEC [35]. Moreover, the outcome in test [36], in test [37] and in [38] was Active.
